The test system of series [1] is Staphylococcus aureus. The experiment in a line: (§1) Antimicrobial activity against Staphylococcus aureus Smith after 18 hrs by agar dilution method. The format is functional. A digest of the protocol:
(§2)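 Agar dilution on Mueller-Hinton medium, inoculum 10⁴ CFU/spot; MIC is the minimum inhibitory concentration against the named strain.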
A general note: In agar dilution, organisms are placed on agar that contains the substance at set levels.

The test system of series [2] is Stenotrophomonas maltophilia. Put plainly: Antimicrobial activity against Xanthomonas maltophilia IAC 739 after 18 hrs by agar dilution method. In kind it is functional. The following applies: IAC 739, 18 h. A digest of the protocol:
as §2

For series [3], the system named is Staphylococcus aureus. Put plainly: Antimicrobial activity against Staphylococcus aureus ATCC 25923 after 18 hrs by agar dilution method. The format is functional. The settings on record: ATCC 25923, 18 h. A digest of the protocol: as §2
Series [4] concerns Streptococcus pyogenes. The experiment in a line: Antimicrobial activity against Streptococcus pyogenes b15 after 18 hrs by agar dilution method. The settings on record: b15, 18 h. The format is functional. A digest of the protocol:
as §2

Series [5] can be described thus: Octanol-water partition coefficient, log D of the compound at pH 7.4 by shake-flask method. In kind it is physicochemical. The procedure, abridged:
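Octanol/water partition measured by shake-flask at pH 7.4.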

The subject of series [6] is Enterococcus faecalis. The experiment in a line: Antimicrobial activity against Enterococcus faecalis 6 after 18 hrs by agar dilution method. The following applies: Enterococcus faecalis, 6, 18 h.
Series [7] relates to Staphylococcus aureus. The experiment in a line: Antimicrobial activity against Staphylococcus aureus Smith infected in iv dosed septicaemia Swiss albino mouse model after 4 days. In kind it is functional. The settings on record: 96 h. A digest of the protocol:
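Septicaemia model in mice infected with S. aureus Smith, compound given iv. In experiments with 0-1 survivors among 5-10 control mice, ED₅₀ (mg/kg) taken as lowest dose giving 3-5 survivors out of 5 infected mice.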

The subject of series [8] is Staphylococcus aureus. The experiment in a line: Plasma shift, ratio of MIC for Staphylococcus aureus Smith in presence of mouse plasma to MIC for Staphylococcus aureus Smith in absence of mouse plasma. In kind it is functional. The procedure, abridged: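 Agar dilution MICs against S. aureus Smith were run on BHI agar mixed 1:1 with mouse plasma and on plain BHI agar. The plasma shift is the MIC with plasma divided by the MIC on BHI agar alone.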

For series [9], the system named is Staphylococcus epidermidis. The experiment in a line: Antimicrobial activity against Staphylococcus epidermidis 16/2 after 18 hrs by agar dilution method. The format is functional. The following applies: 16/2, 18 h. The procedure, abridged: as §2
The test system of series [10] is Escherichia coli. The experiment in a line: Antimicrobial activity against Escherichia coli 25922 after 18 hrs by agar dilution method. In kind it is functional. The settings on record: Escherichia coli, 25922, 18 h. A digest of the protocol:
as §2

Series [11] concerns Escherichia coli. Put plainly: Inhibition of Escherichia coli DNA gyrase A2B2 complex after 30 mins by supercoiling assay.
In series [12] the test system is Staphylococcus aureus. The description is as §1. The format is functional. The procedure, abridged:
as §2
The source holds these as a separate data set.

Series [13] relates to Haemophilus influenzae. The experiment in a line: Antimicrobial activity against multidrug-resistant Haemophilus influenzae after 18 hrs by agar dilution method. The format is functional. The procedure, abridged: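 Agar dilution on Haemophilus test medium, inoculum 10⁵ CFU/spot, against 21 multiresistant H. influenzae strains. MIC_50/90 in μg/mL taken as the minimum concentration inhibiting at least 50% or 90% of the strains.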

For series [14], the system named is Moraxella catarrhalis. Put plainly: Antimicrobial activity against multidrug-resistant Moraxella catarrhalis after 18 hrs by agar dilution method. The format is functional. The procedure, abridged: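 Agar dilution on Mueller-Hinton agar supplemented with sheep blood (5% v/v), inoculum 10⁵ CFU/spot, against 20 multiresistant M. catarrhalis strains. MIC_50/90 in μg/mL taken as the minimum concentration inhibiting at least 50% or 90% of the strains.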

For series [15], the system named is Staphylococcus aureus. The experiment in a line: Antimicrobial activity against multidrug-resistant Staphylococcus aureus after 18 hrs by agar dilution method. The format is functional. A digest of the protocol:
(§3)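 Agar dilution on Mueller-Hinton agar, inoculum 10⁴ CFU/spot, against panels of multiresistant clinical strains (S. aureus 11, E. faecalis 16, E. faecium 23). MIC_50/90 in μg/mL taken as the minimum concentration inhibiting at least 50% or 90% of the strains tested.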

Series [16] deals with Enterococcus faecium. The experiment in a line: Antimicrobial activity against multidrug-resistant Enterococcus faecium after 18 hrs by agar dilution method. In kind it is functional. A digest of the protocol: as §3
In series [17] the test system is Enterococcus faecalis. The experiment in a line: Antimicrobial activity against multidrug-resistant Enterococcus faecalis after 18 hrs by agar dilution method. The format is functional. The procedure, abridged:
as §3

Series [18] relates to Streptococcus pneumoniae. The experiment in a line: Antimicrobial activity against multidrug-resistant Streptococcus pneumoniae after 18 hrs by agar dilution method. In kind it is functional. A digest of the protocol: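 Agar dilution on IsoSensitest agar supplemented with sheep blood (5% v/v), inoculum 10⁴ CFU/spot, against 21 multiresistant S. pneumoniae strains. MIC_50/90 in μg/mL taken as the minimum concentration inhibiting at least 50% or 90% of the strains.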

Values after ≈ are worked out from the molar mass of the structure shown.

The MIC is the least concentration at which growth counts as inhibited. One may read the logD as the decadic logarithm of the distribution of all forms, ionised or not, between an organic phase and buffer at a given pH. The low end stands for a more hydrophilic compound, the high end for a more lipophilic compound. A word on the ED50: it is the dose that gives a 50% effect, or the effect in half of the subjects. Read a low ED50 as an effect at a small dose.

Regarding `COc1cc(O)c2c(c1Br)C(=O)OCCCCC(=S)N[C@H](c1nc(C)no1)CSC2`, the MIC was 0.12 µg/mL (≈ 0.232 µM) in [1]; 1 µg/mL (≈ 1.94 µM) in [2]; < 0.12 µg/mL in series [3]; 0.12 µg/mL (≈ 0.232 µM) in series [4]; 0.12 µg/mL (≈ 0.232 µM) in series [6]; < 0.12 µg/mL in series [9]. In addition, the MIC in [10] was > 64 µg/mL; in series [12] it was < 0.12 µg/mL. In series [5], this molecule displayed a log distribution coefficient (logD) of 3.23. Further, in [7], the ED50 is > 25 mg/kg. In addition, in series [8], the Ratio was 8. The MNEC in series [11] is 0.005 µg/mL.
As for `COc1cc(O)c2c(c1C)C(=O)OCC(=O)NCC(=O)N[C@H](c1nc(C)no1)CSC2`, the minimal inhibitory concentration (MIC) in [1] is 8 µg/mL (≈ 17.8 µM); in series [2], > 64 µg/mL; in [3], 32 µg/mL (≈ 71 µM); in [4] it was 2 µg/mL (≈ 4.44 µM); in series [6], 8 µg/mL (≈ 17.8 µM); in [9] it was 1 µg/mL (≈ 2.22 µM). For the same molecule, the MIC in [10] is > 64 µg/mL; in series [12], 8 µg/mL (≈ 17.8 µM). The molecule also gave a logD in [5] of 1.05. The ED50 in series [7] is > 25 mg/kg. This molecule also gave an MNEC in [11] of 0.01 µg/mL.
Regarding `COc1cc(O)c2c(c1C)C(=O)OCCCCC(=S)N[C@H](c1nc(C)no1)CSC2`, the MIC in series [1] came out at 0.06 µg/mL (≈ 0.133 µM); in [2], 0.5 µg/mL (≈ 1.11 µM); in [3], 0.12 µg/mL (≈ 0.266 µM); in [4], 0.25 µg/mL (≈ 0.554 µM); in series [6] it was 0.25 µg/mL (≈ 0.554 µM); in series [9], 0.01 µg/mL (≈ 0.0221 µM). Further, the results for the MIC in [10] and in [12] were > 64 µg/mL and 0.06 µg/mL (≈ 0.133 µM), respectively. For the same molecule, the logD in [5] amounted to 3.09. Moreover, the MIC50 came out at 8 µg/mL (≈ 17.7 µM) in series [13]; 2 µg/mL (≈ 4.43 µM) in series [14]; 1 µg/mL (≈ 2.21 µM) in [15]; 8 µg/mL (≈ 17.7 µM) in series [16]; 4 µg/mL (≈ 8.86 µM) in [17]; 1 µg/mL (≈ 2.21 µM) in series [18]. Besides, the MIC90 in series [13] turned out to be 16 µg/mL (≈ 35.4 µM); in series [14] it was 2 µg/mL (≈ 4.43 µM); in [15], 1 µg/mL (≈ 2.21 µM); in series [16], 8 µg/mL (≈ 17.7 µM); in [17], 4 µg/mL (≈ 8.86 µM); in series [18], 2 µg/mL (≈ 4.43 µM). Further, the ED50 in [7] was > 25 mg/kg. In addition, the Ratio in series [8] is recorded as 8. Moreover, the MNEC in [11] was 0.004 µg/mL.
For the molecule `COc1cc(O)c2c(c1C)C(=O)OCCCCC(=S)N[C@H](c1nc(CN)no1)CSC2.Cl`, the MIC in [1] was 0.25 µg/mL; in [2], 4 µg/mL; in series [3], 0.5 µg/mL; in [4], 0.5 µg/mL; in series [6] it was 0.5 µg/mL; in series [9], < 0.12 µg/mL. Moreover, the MIC came to 64 µg/mL in series [10] and 0.25 µg/mL in series [12]. The molecule also showed a logD in series [5] of 1.85. In series [7], this molecule yielded an ED50 of 8.5 mg/kg. Moreover, in [8], the Ratio stood at 4. Also, the MNEC in [11] was determined as 0.002 µg/mL.
Turning to `CC1(C)S[C@@H]2[C@H](NC(=O)Cc3ccccc3)C(=O)N2[C@H]1C(=O)O` [PENICILLIN G], the MIC50 in [13] worked out at 32 µg/mL (≈ 95.7 µM); in series [14], 8 µg/mL (≈ 23.9 µM); in series [18], 2 µg/mL (≈ 5.98 µM). The MIC90 is > 32 µg/mL in series [13], 32 µg/mL (≈ 95.7 µM) in [14] and 8 µg/mL (≈ 23.9 µM) in [18].
For `COc1cc(O)c2c(c1Cl)C(=O)OCCCCC(=S)N[C@H](c1nc(CN)no1)CSC2.Cl`, the MIC was 0.12 µg/mL in [1]; 4 µg/mL in series [2]; 0.5 µg/mL in series [3]; 0.25 µg/mL in series [4]; < 0.12 µg/mL in [6]; < 0.12 µg/mL in [9]. For the same molecule, the MIC came out at 64 µg/mL in series [10] and 0.12 µg/mL in series [12]. Also, the pH-dependent lipophilicity (logD) in [5] worked out at 1.89. The molecule further returned an ED50 in series [7] of 6 mg/kg. In addition, the MNEC in series [11] came out at 0.002 µg/mL.
Regarding `CC(=O)NC[C@H]1CN(c2ccc(N3CCOCC3)c(F)c2)C(=O)O1` [LINEZOLID], the MIC50 in [13] is 8 µg/mL (≈ 23.7 µM); in [14] it was 8 µg/mL (≈ 23.7 µM); in series [15], 1 µg/mL (≈ 2.96 µM); in series [16] it was 1 µg/mL (≈ 2.96 µM); in [17] it was 2 µg/mL (≈ 5.93 µM); in series [18] it was 1 µg/mL (≈ 2.96 µM). In addition, the MIC90 in series [13] was 16 µg/mL (≈ 47.4 µM); in [14], 16 µg/mL (≈ 47.4 µM); in series [15] it was 2 µg/mL (≈ 5.93 µM); in series [16], 2 µg/mL (≈ 5.93 µM); in series [17], 2 µg/mL (≈ 5.93 µM); in [18], 2 µg/mL (≈ 5.93 µM).

Values taken from ChEMBL document CHEMBL1764975, “A new DNA gyrase inhibitor subclass of the cyclothialidine family based on a bicyclic dilactam-lactone scaffold. Synthesis and antibacterial properties” (J Med Chem, 2011).
